PHOSPHO1 inh: PubChem AID 1565; recombinant PHOSPHO1, absorbance phosphatase assay; inhibition, % at 13.3 µM; Phosphoethanolamine/phosphocholine phosphatase (Homo sapiens), Q8TCT1; 290,000 tested, 1.1% active; in the data active = inhibition above about 60%
Target sequence (Q8TCT1 whole entry, looked up): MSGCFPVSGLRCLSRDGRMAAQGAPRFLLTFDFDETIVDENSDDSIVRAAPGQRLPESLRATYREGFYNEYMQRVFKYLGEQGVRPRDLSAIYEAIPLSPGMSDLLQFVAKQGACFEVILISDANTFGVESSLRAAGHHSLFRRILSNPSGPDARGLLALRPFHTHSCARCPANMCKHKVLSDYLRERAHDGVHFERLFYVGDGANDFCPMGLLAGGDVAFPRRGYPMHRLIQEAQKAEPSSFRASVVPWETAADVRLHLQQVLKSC
Yeast superoxide: reduction of superoxide in aged yeast, primary screen, HTS; S. cerevisiae aged cells, superoxide DHE fluorescence; hits give low values; superoxide response (% of plate mean), % at 10 µM; 330,000 tested, 0.18% active;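 active = superoxide response under a set limit, about three screen SD below normal, cut at about 65% in these data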;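 also: yeast aged for seven days with compound at 30 °C before DHE staining; 100% = average MFI of all compound-treated wells on the plate with controls excluded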
IMP-1 inhibitor: IMP-1 metallo-beta-lactamase inhibitors, primary screen, biochemical, epi-absorbance readout, Pseudomonas aeruginosa enzyme | 290,000 tested, 0.45% active | purified IMP-1, nitrocefin hydrolysis, epi-absorbance fluorescence | inhibition, % at 5.6 µM | metallo-beta-lactamase IMP-1 (Pseudomonas aeruginosa);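 active = inhibition above the mean plus 3 SD of all compounds in the same screening run, cut at about 4.5% in these data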;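 also: 0% = IMP-1 with DMSO and 100% = DMSO wells lacking enzyme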
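System: purified IMP-1; amount: IMP-1 0.2 nM before substrate addition; compound: single dose, 5.6 µM; times: 25 °C, 15 min preincubation, 25 min reaction; signal: Epi-absorbance via hydrolysed-nitrocefin quenching of white-plate fluorescence, 480/530 nm, EDTA stop; benchmarks: DMSO with and without IMP-1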
PvdQ inh: P. aeruginosa PvdQ acylase inhibitors, primary screen, biochemical, fluorescence, plate reader and imaging, single point; PvdQ acylase [Pseudomonas aeruginosa LESB58]; purified PvdQ acylase; inhibition, % at 10 µM; 340,000 tested, 0.063% active; in the data active = inhibition above about 30%, passing the limit was not always enough;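 also: 0% = vehicle neutral wells and 100% = reference inhibitor wells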
VIM-2 inhibitor: VIM-2 metallo-beta-lactamase inhibitors, primary screen, biochemical, epi-absorbance readout, Pseudomonas aeruginosa enzyme; purified VIM-2, nitrocefin hydrolysis, epi-absorbance fluorescence; inhibition, % at 5.6 µM; 290,000 tested, 0.89% active;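 active = inhibition above the mean of all tested compounds plus 3 SD, cutoff set per screening run, cut at about 7.5% in these data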;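 also: red hydrolysis product quenches plate fluorescence so inhibitors raise well fluorescence; 0% = enzyme with DMSO and 100% = DMSO without enzyme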
The depositor's hits bear a star; x = not tested or not shown. A selection: hits, their analogues and other compounds. The true share with any hit is near 2.2%.

SMILES	PHOSPHO1 inh	Yeast superoxide	IMP-1 inhibitor	PvdQ inh	VIM-2 inhibitor
CN(C)S(=O)(=O)n1cc(/C=C(\NC(=O)c2ccccc2Cl)C(=O)NCCCN2CCOCC2)c2ccccc21	42.6	89.4	-1.7	-10.1	-1.2
COC(=O)c1ccccc1NC(=O)CSc1nc2ncccc2[nH]1	64.3*	92.5	-2.3	-5.4	-1.9
O=C(CSc1nc2ccccc2[nH]1)NCCN1CCCCC1	64.6*	119.7	-3.9	-15.5	-2.5
Cc1c(Cl)cccc1NC(=S)Nc1ccc(S(=O)(=O)Nc2ncccn2)cc1	x	101.5	x	10.5	x
COc1ccc(CC(=O)Nc2nn(C)c3nc4c(C)cccc4cc23)cc1	28.5	104.4	-1.2	x	-1.2
Cc1ccc(N=C2NC(=O)/C(=C/C=C/c3ccco3)S2)cc1	0.2	88.3	4.1	2.4	-0.6
C(=C\c1nnc(-c2cccs2)o1)/c1ccccc1	29.2	100.8	-3.5	38.1*	-1.2
CCOC(=O)c1ccc(N2Cc3ccccc3C2=NC(=O)c2cccc([N+](=O)[O-])c2)cc1	x	89.0	x	44.9*	x
Nc1ncnc2c1ncn2[C@@H]1O[C@H](CNC(=O)[C@@H]2CCC(=O)N2)[C@@H](O)[C@H]1O	x	95.7	x	-13.8	x
OC1COCOC1C(O)C1OCOCC1O (stereo not drawn)	x	x	x	-5.3	x
Cc1ccc2nc(N=C(N)N)nc(C)c2c1	15.9	96.8	-0.9	-10.2	10.9*
CSc1nc(SC(C)C(=O)O)c2c3c(sc2n1)COC(C)(C)C3 (stereo not drawn)	1.8	109.3	-0.8	-10.6	7.3
O=[N+]([O-])c1ccccc1/C=C/C=N/n1c(-c2ccco2)n[nH]c1=S	32.2	83.0	-2.1	4.3	9.8*
C=CCNc1nc(-c2ccc(OC)cc2OC)cs1	61.0*	100.2	-2.5	-9.9	-1.6
CCCc1nc(SCC(=O)N2CCCCCC2)c2c(=O)n(C)c(=O)n(C)c2n1	25.0	91.3	-1.1	x	3.6
C=CCn1c(N)c(C(=O)NCCC2=CCCCC2)sc1=S	76.6*	81.0	-1.5	4.8	0.0
O=c1cc(CN2CCN(Cc3ccccc3)CC2)c2cc3c(cc2o1)CCC3	-9.8	87.0	1.5	-14.5	7.7*
Cc1ccc(C)c(NC(=S)Nc2cccc3cnccc23)c1	51.4	86.4	0.0	-7.3	10.9*
COc1ccc2cc(C(c3nnnn3C(C)(C)C)N3CCc4ccccc4C3)c(=O)[nH]c2c1 (stereo not drawn)	34.7	94.3	-1.6	x	0.8
O=C(CSc1ccccn1)N1CCN(c2cccc(Cl)c2)CC1	82.6*	68.2	-2.5	-7.7	-2.0
CCOC(=O)CSc1nc(C)cc(Oc2ccc(=O)n(C)n2)n1	-1.2	98.5	-0.3	3.3	0.9
Cc1ccc2nc(-c3ccc4c(c3)OCCO4)cn2c1	7.4	111.0	-2.9	90.8*	-1.5
CC(=O)c1ccc(NC(=O)COC(=O)c2nc(Cl)ccc2Cl)cc1	20.1	81.5	0.7	-13.8	-2.9
Cc1ccc(NC(=O)c2ccc3c(c2)C(=O)N(Cc2cccnc2)C3=O)c(C)c1	61.0*	93.1	-1.9	-6.3	-0.7
C=CCn1c(-c2csc3c2CCC(C)C3)n[nH]c1=S (stereo not drawn)	20.5	83.5	-3.7	-11.6	-5.9
SMILES	PHOSPHO1 inh	Yeast superoxide	IMP-1 inhibitor	PvdQ inh	VIM-2 inhibitor
CCCCN(CC)CCNC(=O)c1cc2c(-c3ccccc3F)nn(C)c2s1	28.0	95.9	-1.9	9.0	9.3*
Cc1ccc(CN2CCN(C(=O)C3CCCO3)CC2)cc1 (stereo not drawn)	7.1	89.2	3.0	1.8	0.8
O=C(Nc1ccc(N2CCOCC2)cc1)c1ccc2nc(-c3ccco3)c(-c3ccco3)nc2c1	-26.0	113.7	0.8	-1.2	-0.3
O=C(Cc1ccc(F)cc1)Nc1nnc(-c2ccc(F)cc2)o1	35.5	91.7	1.1	-7.8	-0.4
Cc1cccc2cc(C(c3nnnn3C3CCCC3)N3CCOCC3)c(=O)[nH]c12 (stereo not drawn)	85.6*	71.3	-0.6	-11.8	0.8
c1ccc(COC2CCCN(Cc3nc(-c4cnccn4)no3)C2)cc1 (stereo not drawn)	39.7	93.1	-3.5	5.1	-1.7
Cc1cc(C)cc(N2C(=O)CC(Sc3nnnn3-c3ccccc3)C2=O)c1 (stereo not drawn)	15.4	95.4	7.2*	8.9	-1.5
O=C1CSC(=S)N1c1cccc(F)c1	34.0	104.8	4.9*	-12.4	2.1
COc1ccc(C(=O)N/N=C/c2cc3ccccc3[nH]c2=S)cc1	91.3*	83.8	-2.5	-6.3	-4.6
COc1ccc(C2/C(=C(/O)c3ccc(Br)cc3)C(=O)C(=O)N2C)cc1 (stereo not drawn)	50.6	112.4	-0.6	-6.3	2.9
CC(C)(C)NC(=O)CON=C1c2ccccc2-c2ccccc21	-4.4	97.2	-1.5	-16.7	-3.9
CCOC(=O)CNC(=O)CSc1nc2nc(C)c(Br)cc2[nH]1	73.8*	95.6	-4.8	-24.9	-0.7
COc1ccccc1C(=O)Nc1c2c(nn1-c1ccc([N+](=O)[O-])cc1)CS(=O)(=O)C2	22.2	116.0	-3.2	-4.7	0.9
CC(/C=N/n1c(-c2ccccc2)n[nH]c1=S)=C\c1ccco1	84.2*	96.2	-2.5	1.5	2.2
COc1ccc(N2CCN(c3nccs3)CC2)cc1	8.7	101.3	-2.5	-7.7	-0.8
Brc1ccc(-c2cn3c(n2)SCC3)cc1	32.8	91.7	-2.4	5.4	0.7
CCOc1ccc(-c2nc(=S)[nH][nH]2)cc1	100.3*	95.9	-0.2	-18.0	-1.4
CCCOC(=O)c1ccc(O)c(OC)c1	24.8	95.3	-5.0	-9.9	-5.0
COc1ccc(-c2nc3c(s2)CN(S(C)(=O)=O)CC3)cc1OC	x	97.0	-1.4	-19.2	-0.3
Cc1ccc(NC(=O)CSC2=C(C#N)C(c3ccc4c(c3)OCO4)C3=C(CCCC3=O)N2)c(C)c1 (stereo not drawn)	71.5*	100.4	-2.4	-11.0	-0.9
O=C(C1CCC1)N1CCN(c2ccc(Cl)cc2)CC1	29.0	97.8	-2.1	35.9*	-1.6
Cc1cccc(-n2c(Cn3nc(C)c([N+](=O)[O-])c3C)n[nH]c2=S)c1	-60.9	101.1	-1.4	-11.9	0.7
CC(O)(c1ccc(Cl)cc1)C(c1ccccc1)c1ccccn1 (stereo not drawn)	x	x	x	-15.4	x
Cc1cc(C(=O)CSc2nnc(-c3cccnc3)n2-c2ccccc2F)c(C)n1CC1CCCO1 (stereo not drawn)	53.0	104.3	-2.9	-9.7	-3.1
Cc1ncc([N+](=O)[O-])n1CCOC(=O)c1ccc(Cl)cc1Cl	27.4	123.6	-2.8	10.6	9.7*
CC(C)Cn1c(N)c(C(=O)CSc2ncnc3sc4c(c23)CCCC4)c(=O)n(C)c1=O	-2.4	116.8	-1.6	-8.8	0.3
